Converted amounts (≈) assume the structure as drawn.
Key:
[1] = system: Human immunodeficiency virus 2; test: Inhibitory concentration for cytopathicity of HIV-2 (LAV-2ROD) in MT-4 cells; assay type: functional, organism-based; details: Human immunodeficiency virus 2, MT4
[2] = 50% cytotoxic concentrations for mock-infected MT-4 cells.; assay type: cell-based, MT4; details: human
In short: (§1)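 Mock-infected MT-4 cells were exposed to the compounds. Viability was read by a tetrazolium (MTT) colorimetric method in 96-well microtrays. The value is the concentration that is 50% cytotoxic, given as the mean of at least three experiments.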

[3] = system: Human immunodeficiency virus 1; test: Inhibitory concentration for cytopathicity of HIV-1 (HTLV-IIIB) in CEM cells; assay type: functional, organism-based; details: Human immunodeficiency virus 1, CCRF-CEM
In short: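 HIV-1 (HTLV-IIIB)-infected CEM cells were treated with the compounds. Cell viability was determined by a tetrazolium (XTT) assay. The 50% inhibitory concentration for cytopathicity is the mean of at least three experiments.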

[4] = system: Human immunodeficiency virus 1; test: Inhibitory concentration for cytopathicity of HIV-1 (HTLV-IIIB) in MT-4 cells; assay type: functional, organism-based; details: Human immunodeficiency virus 1, MT4
HuT78 [5] = test: Inhibitory concentration that reduced the number of gaint cells by 50% between HIV-2 infected HUT-78 cells and uninfected MOLT-4 cells.; assay type: functional, cell-based; details: Homo sapiens
In short: (§2)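 MOLT-4 cells were cocultured with an equal number of HUT-78/HTLV-IIIB or HUT-78/LAV-2ROD cells at various compound concentrations for 24 h. Giant cells were counted microscopically and analysed by laser flow cytometry. The value is the concentration reducing giant cell number by 50%, as the mean of at least three experiments.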

HuT78 [6] = test: Inhibitory concentration that reduced the number of gaint cells by 50% between HIV-1 infected HUT-78 cells and uninfected MOLT-4 cells.; assay type: functional, cell-based; details: Homo sapiens; in short: as §2
[7] = 50% cytotoxic concentrations for mock-infected MT-4 cells; assay type: cell-based, MT4; details: human; in short: as §1
HuT78 [8] = test: Inhibitory concentration that reduced the number of gaint cells by 50% between HIV-2 infected HUT-78 cells and uninfected MOLT-4 cells; assay type: functional, cell-based; details: Homo sapiens; in short: as §2
HuT78 [9] = test: Inhibitory concentration that reduced the number of gaint cells by 50% between HIV-1 infected HUT-78 cells and uninfected MOLT-4 cells; assay type: functional, cell-based; details: Homo sapiens; in short: as §2

Compound	IC50 [1] [µg/mL]	IC50 [3] [µg/mL]	IC50 [4] [µg/mL]	CC50 [2] [µg/mL]	IC50 (HuT78 [5]) [µg/mL]	IC50 (HuT78 [6]) [µg/mL]	CC50 [7] [µg/mL]	IC50 (HuT78 [8]) [µg/mL]	IC50 (HuT78 [9]) [µg/mL]
O=C(O)c1cc(Br)cc(Cc2cc(Br)cc(C(=O)O)c2O)c1O	> 100	72.1 (≈ 162 µM)	> 100	> 100	–	–	–	–	–
O=C(O)c1cc(Cc2cc(C(=O)O)c(O)c3ccccc23)c2ccccc2c1O	79 (≈ 203 µM)	20 (≈ 51.5 µM)	75 (≈ 193 µM)	73 (≈ 188 µM)	> 20	> 20	–	–	–
Cc1cc(C(c2cc(C)c(O)c(C(=O)O)c2)c2cc(C)c(O)c(C(=O)O)c2)cc(C(=O)O)c1O	67 (≈ 144 µM)	> 186	80 (≈ 172 µM)	–	–	–	82 (≈ 176 µM)	> 20	> 20
O=C(O)c1cc(Cc2cc(Cl)c(O)c(C(=O)O)c2)cc(Cl)c1O	> 100	117 (≈ 328 µM)	> 100	> 100	–	–	–	–	–
CC1=C/C(=C(/c2cc(C)c(O)c(C(=O)[O-])c2)c2c(Cl)ccc(S(=O)(=O)[O-])c2Cl)C=C(C(=O)[O-])C1=O.[Na+].[Na+].[Na+] [CHROME AZUROL S]	–	50.2	–	–	–	–	–	–	–
O=C(O)c1cc(Cc2ccc(O)c(C(=O)O)c2)ccc1O	> 100	> 276	> 100	> 100	–	–	–	–	–
O=C(O)C1=CC(=C(c2ccc(O)c(C(=O)O)c2)c2ccc(O)c(C(=O)O)c2)C=CC1=O [AURINTRICARBOXYLIC ACID]	0.85 (≈ 2.01 µM)	2.1 (≈ 4.97 µM)	1.1 (≈ 2.6 µM)	–	–	–	280 (≈ 663 µM)	4 (≈ 9.47 µM)	–
Cc1cc(C(O)(c2cc(C)c(O)c(C(=O)O)c2)c2cc(C)c(O)c(C(=O)O)c2)cc(C(=O)O)c1O	> 100	> 205	> 100	–	–	–	> 100	–	–
Cc1cc(Cc2cc(C)c(O)c(C(=O)O)c2)cc(C(=O)O)c1O	> 100	55.5 (≈ 175 µM)	> 100	–	–	–	> 100	–	–

Second part, led by results:

IC50 [1] [µg/mL]	IC50 [3] [µg/mL]	IC50 [4] [µg/mL]	Compound	CC50 [2] [µg/mL]	IC50 (HuT78 [5]) [µg/mL]	IC50 (HuT78 [6]) [µg/mL]	CC50 [7] [µg/mL]	IC50 (HuT78 [8]) [µg/mL]	IC50 (HuT78 [9]) [µg/mL]
> 100	> 125	> 100	O=C(O)c1cccc(Cc2cccc(C(=O)O)c2O)c1O	> 100	–	–	–	–	–
> 100	–	> 100	O=C(O)c1cc(Cc2cc(Br)c(O)c(C(=O)O)c2)cc(Br)c1O	> 100	–	–	–	–	–
> 100	> 78	> 100	COC(=O)c1cc(C(O)(c2ccc(O)c(C(=O)OC)c2)c2ccc(O)c(C(=O)OC)c2)ccc1O	–	–	–	66 (≈ 137 µM)	> 100	> 100
> 100	–	> 100	COC(=O)c1cc(C(c2cc(C)c(O)c(C(=O)OC)c2)c2cc(C)c(O)c(C(=O)OC)c2)cc(C)c1O	–	–	–	> 100	–	–
> 100	> 78	> 100	COC(=O)c1cc(C(c2ccc(O)c(C(=O)OC)c2)c2ccc(O)c(C(=O)OC)c2)ccc1O	–	–	–	52 (≈ 111 µM)	> 100	> 100
> 100	123	> 100	O=S(=O)([O-])c1cc(Cl)cc(Cc2cc(Cl)cc(S(=O)(=O)[O-])c2O)c1O.[Na+].[Na+]	–	–	–	> 100	> 100	> 100
15 (≈ 34.1 µM)	50.4 (≈ 114 µM)	> 100	O=C(O)c1cc(C(O)(c2ccc(O)c(C(=O)O)c2)c2ccc(O)c(C(=O)O)c2)ccc1O	–	–	–	248 (≈ 563 µM)	15 (≈ 34.1 µM)	> 100
13 (≈ 30.6 µM)	32.5 (≈ 76.6 µM)	> 100	O=C(O)c1cc(C(c2ccc(O)c(C(=O)O)c2)c2ccc(O)c(C(=O)O)c2)ccc1O	–	–	–	256 (≈ 603 µM)	15 (≈ 35.3 µM)	> 100
